Key:
FAS = test: Circulating biomarker, baseline vs 4-week treatment; format: in vivo, human; settings: 20 DMD patients, OLink, p-value 0.0007, FDR 0.24
CCL15 = test: as above; format: in vivo, human; settings: 20 DMD patients, OLink, p-value 0.0003, FDR 0.17
animal models = settings: cited from earlier work
healthy male subjects = settings: earlier Merck KGaA phase I studies; cited from earlier work
TNFα = test: Circulating biomarker, baseline vs 4-week treatment; format: in vivo, human; settings: 20 DMD patients, Luminex, p-value 0.0009, FDR 0.24
[1] = test system: CK MM (Creatine Kinase MM isoform); test: as above; format: in vivo, human; settings: 20 DMD patients, Electrophoresis, p-value 0.0009, FDR 0.24
MCP1 = test: as above; format: in vivo, human; settings: 20 DMD patients, OLink, p-value 0.0016, FDR 0.39
IGFBP1 = test: as above; format: in vivo, human; settings: 20 DMD patients, OLink, p-value 1.7e-8, FDR 4e-6
ambulant boys with DMD = test: Phase Ib safety assessments; format: in vivo, human
Procedure, shortened: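 Open-label study in boys aged 6–14 with genetically confirmed DMD, walking ≥75 m and on stable corticosteroids ≥6 months. Dosing was oral, 50–300 mg TID for 4 weeks, in 4 ascending cohorts. Assessments at screening, weeks 1, 2 and 4, and 1–2 weeks post-treatment: physical exam, AEs, supine/standing blood pressure and heart rate, respiratory rate. Also 12-lead ECG with QT, read locally and centrally, plus blood/urine haematology and biochemistry.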

KLK6 = test: Circulating biomarker, baseline vs 4-week treatment; format: in vivo, human; settings: 20 DMD patients, OLink, p-value 0.0004, FDR 0.20
mdx mice = settings: short and long term studies in mdx mice; cited from earlier work
IGFBP6 = test: Circulating biomarker, baseline vs 4-week treatment; format: in vivo, human; settings: 20 DMD patients, OLink, p-value 0.0044, FDR 0.89
[2] = Cohort 1 N = 5, 150 to 225 mg daily oral, 4 weeks
[3] = Cohort 2 N = 5, 300 to 450 mg daily oral, 4 weeks
[4] = Cohort 3 N = 5, 450 to 600 mg daily oral, 4 weeks
[5] = Cohort 4 N = 5, 600 to 900 mg daily oral, 4 weeks

[H]/N=C(\N)NC(=O)c1cc(S(C)(=O)=O)c(S(C)(=O)=O)cc1C [Rimeporide]
FAS: Term (TRT, linear mixed effect model, Day 28 vs Day 0) (FAS): −0.2823
CCL15: Term (TRT, linear mixed effect model, Day 28 vs Day 0) (CCL15): −0.4489
exposure/concentration range with an efficacious response (animal models): 500 to 2500 ng/mL
maximum tolerated dose (healthy male subjects): could not be defined
TNFα: Term (TRT, linear mixed effect model, Day 28 vs Day 0) (TNFα): −0.1726
CK MM: Term (TRT, linear mixed effect model, Day 28 vs Day 0) [1]: −0.3886
MCP1: Term (TRT, linear mixed effect model, Day 28 vs Day 0) (MCP1): −0.5675
IGFBP1: Term (TRT, linear mixed effect model, Day 28 vs Day 0) (IGFBP1): −2.7123
12-lead ECGs (ambulant boys with DMD; 4-week treatment): no clinically important changes
Abdominal pain upper: patients (events) (ambulant boys with DMD; All patients N = 20, 4 weeks): 2 (3 events)
Chills: patients (events) (ambulant boys with DMD; All patients N = 20, 4 weeks): 1 (2 events)
Cough: patients (events) (ambulant boys with DMD; All patients N = 20, 4 weeks): 3 (3 events)
Dizziness: patients (events) (ambulant boys with DMD; All patients N = 20, 4 weeks): 1 (1 event)
Ear and labyrinth disorders: patients (events) (ambulant boys with DMD; All patients N = 20, 4 weeks): 1 (1 event)
Fall: patients (events) (ambulant boys with DMD; All patients N = 20, 4 weeks): 1 (1 event)
Flushing: patients (events) (ambulant boys with DMD; All patients N = 20, 4 weeks): 2 (3 events)
Gastrointestinal disorders: patients (events) (ambulant boys with DMD; All patients N = 20, 4 weeks): 6 (10 events)
General disorders and administration site conditions: patients (events) (ambulant boys with DMD; All patients N = 20, 4 weeks): 2 (3 events)
Infections and infestations: patients (events) (ambulant boys with DMD; All patients N = 20, 4 weeks): 4 (4 events)
Injury, poisoning and procedural complications: patients (events) (ambulant boys with DMD; All patients N = 20, 4 weeks): 1 (1 event)
Mouth ulceration: patients (events) (ambulant boys with DMD; All patients N = 20, 4 weeks): 1 (1 event)
Nervous system disorders: patients (events) (ambulant boys with DMD; All patients N = 20, 4 weeks): 7 (8 events)
Oropharyngeal pain: patients (events) (ambulant boys with DMD; All patients N = 20, 4 weeks): 1 (1 event)
Presyncope: patients (events) (ambulant boys with DMD; All patients N = 20, 4 weeks): 1 (1 event)
Pyrexia: patients (events) (ambulant boys with DMD; All patients N = 20, 4 weeks): 1 (1 event)
Respiratory, thoracic and mediastinal disorders: patients (events) (ambulant boys with DMD; All patients N = 20, 4 weeks): 4 (4 events)
Tympanic membrane perforation: patients (events) (ambulant boys with DMD; All patients N = 20, 4 weeks): 1 (1 event)
Vascular disorders: patients (events) (ambulant boys with DMD; All patients N = 20, 4 weeks): 2 (3 events)
Vomiting: patients (events) (ambulant boys with DMD; All patients N = 20, 4 weeks): 2 (2 events)
Abdominal pain upper: patients (events) (ambulant boys with DMD; [2]): 0
Any treatment-emergent adverse event: patients (events) (ambulant boys with DMD; [2]): 2 (6 events)
Chills: patients (events) (ambulant boys with DMD; [2]): 1 (2 events)
Cough: patients (events) (ambulant boys with DMD; [2]): 0
Diarrhoea: patients (events) (ambulant boys with DMD; [2]): 0
Dizziness: patients (events) (ambulant boys with DMD; [2]): 0
Ear and labyrinth disorders: patients (events) (ambulant boys with DMD; [2]): 0
Fall: patients (events) (ambulant boys with DMD; [2]): 1 (1 event)
Flushing: patients (events) (ambulant boys with DMD; [2]): 0
Gastrointestinal disorders: patients (events) (ambulant boys with DMD; [2]): 0
General disorders and administration site conditions: patients (events) (ambulant boys with DMD; [2]): 1 (2 events)
Headache: patients (events) (ambulant boys with DMD; [2]): 1 (1 event)
Infections and infestations: patients (events) (ambulant boys with DMD; [2]): 0
Injury, poisoning and procedural complications: patients (events) (ambulant boys with DMD; [2]): 1 (1 event)
Mouth ulceration: patients (events) (ambulant boys with DMD; [2]): 0
Nasopharyngitis: patients (events) (ambulant boys with DMD; [2]): 0
Nervous system disorders: patients (events) (ambulant boys with DMD; [2]): 1 (1 event)
Oropharyngeal pain: patients (events) (ambulant boys with DMD; [2]): 0
Presyncope: patients (events) (ambulant boys with DMD; [2]): 0
Pyrexia: patients (events) (ambulant boys with DMD; [2]): 0
Respiratory, thoracic and mediastinal disorders: patients (events) (ambulant boys with DMD; [2]): 0
Tympanic membrane perforation: patients (events) (ambulant boys with DMD; [2]): 0
Vascular disorders: patients (events) (ambulant boys with DMD; [2]): 0
Vomiting: patients (events) (ambulant boys with DMD; [2]): 0
Abdominal pain upper: patients (events) (ambulant boys with DMD; [3]): 0
Any treatment-emergent adverse event: patients (events) (ambulant boys with DMD; [3]): 1 (3 events)
Chills: patients (events) (ambulant boys with DMD; [3]): 0
Cough: patients (events) (ambulant boys with DMD; [3]): 1 (1 event)
Diarrhoea: patients (events) (ambulant boys with DMD; [3]): 0
Dizziness: patients (events) (ambulant boys with DMD; [3]): 0
Ear and labyrinth disorders: patients (events) (ambulant boys with DMD; [3]): 0
Fall: patients (events) (ambulant boys with DMD; [3]): 0
Flushing: patients (events) (ambulant boys with DMD; [3]): 0
Gastrointestinal disorders: patients (events) (ambulant boys with DMD; [3]): 1 (1 event)
General disorders and administration site conditions: patients (events) (ambulant boys with DMD; [3]): 0
Headache: patients (events) (ambulant boys with DMD; [3]): 0
Infections and infestations: patients (events) (ambulant boys with DMD; [3]): 1 (1 event)
Injury, poisoning and procedural complications: patients (events) (ambulant boys with DMD; [3]): 0
Mouth ulceration: patients (events) (ambulant boys with DMD; [3]): 1 (1 event)
Nasopharyngitis: patients (events) (ambulant boys with DMD; [3]): 1 (1 event)
Nervous system disorders: patients (events) (ambulant boys with DMD; [3]): 0
Oropharyngeal pain: patients (events) (ambulant boys with DMD; [3]): 0
Presyncope: patients (events) (ambulant boys with DMD; [3]): 0
Pyrexia: patients (events) (ambulant boys with DMD; [3]): 0
Respiratory, thoracic and mediastinal disorders: patients (events) (ambulant boys with DMD; [3]): 1 (1 event)
Tympanic membrane perforation: patients (events) (ambulant boys with DMD; [3]): 0
Vascular disorders: patients (events) (ambulant boys with DMD; [3]): 0
Vomiting: patients (events) (ambulant boys with DMD; [3]): 0
Abdominal pain upper: patients (events) (ambulant boys with DMD; [4]): 1 (2 events)
Any treatment-emergent adverse event: patients (events) (ambulant boys with DMD; [4]): 5 (15 events)
Chills: patients (events) (ambulant boys with DMD; [4]): 0
Cough: patients (events) (ambulant boys with DMD; [4]): 1 (1 event)
Diarrhoea: patients (events) (ambulant boys with DMD; [4]): 3 (4 events)
Dizziness: patients (events) (ambulant boys with DMD; [4]): 1 (1 event)
Ear and labyrinth disorders: patients (events) (ambulant boys with DMD; [4]): 0
Fall: patients (events) (ambulant boys with DMD; [4]): 0
Flushing: patients (events) (ambulant boys with DMD; [4]): 1 (1 event)
Gastrointestinal disorders: patients (events) (ambulant boys with DMD; [4]): 4 (8 events)
General disorders and administration site conditions: patients (events) (ambulant boys with DMD; [4]): 0
Headache: patients (events) (ambulant boys with DMD; [4]): 2 (2 events)
Infections and infestations: patients (events) (ambulant boys with DMD; [4]): 2 (2 events)
Injury, poisoning and procedural complications: patients (events) (ambulant boys with DMD; [4]): 0
Mouth ulceration: patients (events) (ambulant boys with DMD; [4]): 0
Nasopharyngitis: patients (events) (ambulant boys with DMD; [4]): 2 (2 events)
Nervous system disorders: patients (events) (ambulant boys with DMD; [4]): 3 (3 events)
Oropharyngeal pain: patients (events) (ambulant boys with DMD; [4]): 0
Presyncope: patients (events) (ambulant boys with DMD; [4]): 0
Pyrexia: patients (events) (ambulant boys with DMD; [4]): 0
Respiratory, thoracic and mediastinal disorders: patients (events) (ambulant boys with DMD; [4]): 1 (1 event)
Tympanic membrane perforation: patients (events) (ambulant boys with DMD; [4]): 0
Vascular disorders: patients (events) (ambulant boys with DMD; [4]): 1 (1 event)
Vomiting: patients (events) (ambulant boys with DMD; [4]): 2 (2 events)
Abdominal pain upper: patients (events) (ambulant boys with DMD; [5]): 1 (1 event)
Any treatment-emergent adverse event: patients (events) (ambulant boys with DMD; [5]): 4 (13 events)
Chills: patients (events) (ambulant boys with DMD; [5]): 0
Cough: patients (events) (ambulant boys with DMD; [5]): 1 (1 event)
Diarrhoea: patients (events) (ambulant boys with DMD; [5]): 0
Dizziness: patients (events) (ambulant boys with DMD; [5]): 0
Ear and labyrinth disorders: patients (events) (ambulant boys with DMD; [5]): 1 (1 event)
Flushing: patients (events) (ambulant boys with DMD; [5]): 1 (2 events)
Gastrointestinal disorders: patients (events) (ambulant boys with DMD; [5]): 1 (1 event)
General disorders and administration site conditions: patients (events) (ambulant boys with DMD; [5]): 1 (1 event)
Headache: patients (events) (ambulant boys with DMD; [5]): 2 (3 events)
Infections and infestations: patients (events) (ambulant boys with DMD; [5]): 1 (1 event)
Mouth ulceration: patients (events) (ambulant boys with DMD; [5]): 0
Nasopharyngitis: patients (events) (ambulant boys with DMD; [5]): 1 (1 event)
Nervous system disorders: patients (events) (ambulant boys with DMD; [5]): 3 (4 events)
Oropharyngeal pain: patients (events) (ambulant boys with DMD; [5]): 1 (1 event)
Presyncope: patients (events) (ambulant boys with DMD; [5]): 1 (1 event)
Pyrexia: patients (events) (ambulant boys with DMD; [5]): 1 (1 event)
Respiratory, thoracic and mediastinal disorders: patients (events) (ambulant boys with DMD; [5]): 2 (2 events)
Tympanic membrane perforation: patients (events) (ambulant boys with DMD; [5]): 1 (1 event)
Vascular disorders: patients (events) (ambulant boys with DMD; [5]): 1 (2 events)
Vomiting: patients (events) (ambulant boys with DMD; [5]): 0
gastrin levels (ambulant boys with DMD; after a four-week treatment): No modifications of gastrin levels
TEAEs of mild intensity (ambulant boys with DMD; all cohorts): Thirty-five
TEAEs reported as severe (ambulant boys with DMD; all cohorts): 2
SAE related to study medication (ambulant boys with DMD; all doses, 4 weeks, 20 DMD boys): No SAE related to study medication was reported
blood pressure and heart rate (ambulant boys with DMD; standing and supine, 4-week treatment): devoid of any blood pressure or heart rate lowering effects
treatment emergent adverse events (TEAEs), total events (ambulant boys with DMD; twelve patients of 20): 37
KLK6: Term (TRT, linear mixed effect model, Day 28 vs Day 0) (KLK6): −0.2612
effects in skeletal and cardiac muscles (mdx mice): potent anti-inflammatory and anti-fibrotic effects
IGFBP6: Term (TRT, linear mixed effect model, Day 28 vs Day 0) (IGFBP6): −0.3144

From publication PMC7482441 (Pharmacological Research, 2020)
